Measured values published in ChEMBL document CHEMBL1146683, “Antiproliferative activity of various flavonoids and related compounds: additive effect of interferon-alpha2b” (Bioorg Med Chem Lett, 2004).
The source made the active and inactive calls. No cut-off for these calls is given here.

Test system: WISH
Assay: (§1) In vitro inhibitory activity against the growth of WISH cell derived from human cervical carcinoma was determined
Format: functional, cell-based
Procedure, shortened: (§2)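 WISH cells (HeLa-derived; grown in MEM with 10% FBS, 2 mM L-glutamine and antibiotics), 10,000 per well. Cells exposed 72 h at 37 °C to a concentration series of compound given in DMSO/ethanol (1:10), with controls solvent-matched. Total cell number read colorimetrically as hexosaminidase level. IC50, the molar concentration giving 50% growth inhibition, was taken from dose–response curves.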

| SMILES | IC50 |
| --- | --- |
| O=c1cc(-c2ccccc2[N+](=O)[O-])oc2ccccc12 | ~3000 nM |
| O=c1cc(-c2ccccc2[N+](=O)[O-])oc2ccc([N+](=O)[O-])cc12 | ~3000 nM |
| CCCCOC(=O)/C=C/c1ccc(O)c(O)c1 [BUTYL CAFFEATE] | ~3000 nM |

Test system: WISH
Assay: as §1
Format: functional
Procedure, shortened: as §2

| SMILES | Inhibition |
| --- | --- |
| CCOC(=O)/C=C/c1ccc(O)c(O)c1 [ETHYL CAFFEATE] | 50% |
| O=c1cc(-c2ccccc2[N+](=O)[O-])oc2ccccc12 | ~70% |
| O=c1cc(-c2ccccc2[N+](=O)[O-])oc2ccc([N+](=O)[O-])cc12 | ~70% |
| CCCCOC(=O)/C=C/c1ccc(O)c(O)c1 [BUTYL CAFFEATE] | ~70% |

Test system: WISH
Assay: In vitro inhibitory activity against the growth of WISH cell derived from human cervical carcinoma was determined; Inactive
Format: functional, cell-based

| SMILES | NA | inhibition |
| --- | --- | --- |
| O=c1cc(-c2ccccc2)oc2ccccc12 | inactive | – |
| O=c1cc(-c2ccccc2)oc2ccc([N+](=O)[O-])cc12 | – | inactive |
| O=C(O)/C=C/c1ccc(O)c(O)c1 | inactive | – |

Test system: WISH
Assay: In vitro inhibitory activity against the growth of WISH cell derived from human cervical carcinoma was determined; slight effect
Format: functional, cell-based

| SMILES | inhibition |
| --- | --- |
| O=c1cc(-c2ccccc2)oc2c1ccc1ccccc12 | Weak activity |
| O=c1cc(-c2ccccc2)oc2cc(O)cc(O)c12 | Weak activity |
| O=c1c(O)c(-c2ccc(O)c(O)c2)oc2cc(O)cc(O)c12 | Weak activity |
| O=c1cc(-c2ccc(O)cc2)oc2cc(O)cc(O)c12 | Weak activity |
| O=C(O)/C=C/c1ccccc1 | slight effect |
| COc1cc(OC)c2c(=O)cc(-c3ccccc3)oc2c1 | slight effect |
| O=c1cc(-c2ccccc2)oc2ccc3ccccc3c12 | Weak activity |

Test system: WISH
Assay: In vitro inhibitory activity against the growth of WISH cell derived from human cervical carcinoma was determined; slight reduction in cell growth
Format: functional, cell-based

| SMILES | inhibition |
| --- | --- |
| O=C1CC(c2ccccc2)Oc2ccccc21 (stereo not drawn) | Weak activity |
